# Test results published in ChEMBL document CHEMBL4622986, “Synthesis and Anti-HCV Activity of Sugar-Modified Guanosine Analogues: Discovery of AL-611 as an HCV NS5B Polymerase Inhibitor for the Treatment of Chronic Hepatitis C” (J Med Chem, 2020).
# Key:
# [1] = Cytotoxicity against human HuH7 cells incubated for 8 days by cellTiter-Glo assay; type: cell-based, Huh-7
# In short: (§1)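 Cells (1×10^5/well) on collagen I-coated wells, first kept 8 days in recommended medium without drug, then exposed to compound for 8 days with refeeding every other day. Viability read by CellTiter-Glo luminescence; CC50 derived by curve fitting.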
# [2] = Prodrug activation in human hepatocytes assessed as [[(2S,3S,4R,5R)-5-(2-amino-6-oxo-1H-purin-9-yl)-2,4-difluoro-3-hydroxy-4-methyl-tetrahydrofuran-2-yl]methoxy-hydroxy-phosphoryl]phosphono hydrogen phosphate metabolite formation per million cells at 50 uM incubated for 24 hrs by LC-MS/MS analysis; type: ADME, cell-based, Hepatocyte
# In short: (§2)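 Primary human hepatocytes (1.5-2 million cells/well) acclimated overnight at 37 °C, 5% CO2, then incubated 24 h with 50 μM extracellular compound. Cells washed with cold 0.9% NaCl and lysed in 70/30 methanol/water. Extract dried and reconstituted, then analysed by LC-MS/MS with an internal standard; reported as pmol per million cells.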
# [3] = Prodrug activation in Beagle dog assessed as [[(2S,3S,4R,5R)-5-(2-amino-6-oxo-1H-purin-9-yl)-2,4-difluoro-3-hydroxy-4-methyl-tetrahydrofuran-2-yl]methoxy-hydroxy-phosphoryl]phosphono hydrogen phosphate metabolite formation in liver at 9.69 mg/kg, po measured at 4 hrs post dose by LC-MS/MS analysis; type: ADME, organism-based, Canis lupus familiaris; conditions: in vivo
# In short: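 Male non-naïve beagle dogs (n=2 per time point), fasted overnight, single oral dose of 9.69 mg/kg (5 mg/kg parent nucleoside equivalent) as a solution in 40% PEG400 in water. Animals anesthetized with pentobarbital before liver collection. Liver NTP measured by negative-ion LC-MS/MS against standards spiked into blank liver homogenate.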
# Hepatitis C virus = experiment: Antiviral activity against HCV con1 subgenomic replicon infected in human HuH7 cells assessed as reduction in viral RNA level by qRT-PCR analysis; type: functional, organism-based, Hepacivirus hominis; conditions: isolate Con1, Huh-7
# In short: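 Huh-7 cells carrying a subgenomic Con1 HCV replicon (neomycin phosphotransferase, kept under 0.25 mg/ml G418) were exposed to serially diluted compound in DMEM with 2% FBS and 0.5% DMSO, without G418, at 37 °C. Total RNA was extracted and HCV RNA copies were measured by multiplex QRT-PCR (Taqman). EC50 was obtained by 4-parameter curve fit.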
# [4] = Cytotoxicity against human MT4 cells incubated for 8 days by cellTiter-Glo assay; type: cell-based; in short: as §1
# [5] = Prodrug activation in human hepatocytes assessed as [[(2S,3S,4R,5R)-5-(2-amino-6-oxo-1H-purin-9-yl)-2,4-difluoro-3-hydroxy-4-methyl-tetrahydrofuran-2-yl]methoxy-hydroxy-phosphoryl]phosphono hydrogen phosphate metabolite formation at 0.5 to 50 uM incubated for 24 hrs by LC-MS/MS analysis; type: ADME, cell-based, Hepatocyte
# In short: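 Primary human hepatocytes from three donors, acclimated overnight at 37 °C, 5% CO2, incubated 24 h across a range of extracellular compound concentrations. Cells washed with cold saline and lysed in 70/30 methanol/water. Intracellular NTP measured by negative-ion LC-MS/MS against standards spiked into untreated hepatocyte lysate; mean ± standard deviation reported.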
# [6] = Prodrug activation in human hepatocytes assessed as time at which [[(2S,3S,4R,5R)-5-(2-amino-6-oxo-1H-purin-9-yl)-2,4-difluoro-3-hydroxy-4-methyl-tetrahydrofuran-2-yl]methoxy-hydroxy-phosphoryl]phosphono hydrogen phosphate metabolite formation reached steady state at 10 uM incubated for 2 to 72 hrs by LC-MS/MS analysis; type: ADME, cell-based, Hepatocyte
# In short: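 Primary human hepatocytes acclimated overnight at 37 °C, 5% CO2, then continuously incubated with 10 μM compound and sampled over 2-72 h. Cells washed with cold saline and lysed in 70/30 methanol/water. Intracellular NTP quantified by negative-ion LC-MS/MS against standards spiked into untreated hepatocyte lysate.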
# [7] = Cytotoxicity against human U937 cells incubated for 8 days by cellTiter-Glo assay; type: cell-based, U-937; in short: as §1
# [8] = Cytotoxicity against human HuH7 cells infected with HCV con1 subgenomic replicon assessed as reduction in cell viability measured after 3 days by CellTiter-blue cell viability assay; type: cell-based, Huh-7
# In short: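 Run in the replicon-bearing Huh-7 cells under the same settings as the antiviral read (DMEM, 2% FBS, 0.5% DMSO, no G418, 37 °C). After 3 days of treatment, viability was read with CellTiter-Blue and CC50 was derived by curve fitting.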
# [9] = Selectivity index, ratio of CC50 for human HuH7 cells infected with HCV con1 subgenomic replicon to EC50 for HCV con1 subgenomic replicon; type: toxicity; conditions: read-out: Ratio CC50/EC50
# In short: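 Ratio of CC50 (CellTiter-Blue viability after 3 days) to EC50 (HCV RNA by QRT-PCR). Both were measured in Huh-7 Con1 subgenomic replicon cells in DMEM with 2% FBS and 0.5% DMSO at 37 °C.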
# [10] = Cytotoxicity against human A549 cells incubated for 8 days by cellTiter-Glo assay; type: cell-based; in short: as §1
# [11] = Prodrug activation in human hepatocytes assessed as [[(2S,3S,4R,5R)-5-(2-amino-6-oxo-1H-purin-9-yl)-2,4-difluoro-3-hydroxy-4-methyl-tetrahydrofuran-2-yl]methoxy-hydroxy-phosphoryl]phosphono hydrogen phosphate metabolite formation after 24 to 48 hrs by LC-MS/MS analysis; type: ADME, cell-based, Hepatocyte
# [12] = Prodrug activation in human hepatocytes assessed as half life of [[(2S,3S,4R,5R)-5-(2-amino-6-oxo-1H-purin-9-yl)-2,4-difluoro-3-hydroxy-4-methyl-tetrahydrofuran-2-yl]methoxy-hydroxy-phosphoryl]phosphono hydrogen phosphate metabolite at 50 uM incubated for 24 hrs followed by medium replacement measured after 6 hrs by LC-MS/MS analysis; type: ADME, cell-based, Hepatocyte
# In short: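 Primary human hepatocytes acclimated overnight at 37 °C, 5% CO2, then given 50 μM compound for 24 h. Medium replaced with blank medium and cells sampled at 0, 3, 6, 10, 24 and 48 h. Cells washed with cold saline and lysed in 70/30 methanol/water; NTP measured by LC-MS/MS. Half-life obtained by first-order fit of the terminal phase (n = 3).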
# [13] = Cytotoxicity against human HepG2 cells incubated for 8 days by cellTiter-Glo assay; type: cell-based; in short: as §1
# [14] = Prodrug activation in human hepatocytes assessed as nucleoside monophosphate metabolite formation per million cells incubated for 24 hrs; type: ADME, cell-based, Hepatocyte; in short: as §2
# [15] = Cytotoxicity against human HeLa cells incubated for 8 days by cellTiter-Glo assay; type: cell-based; in short: as §1
compound,measurement,setting,value
CCOc1nc(N)nc2c1ncn2[C@@H]1O[C@](F)(COP(=O)(N[C@@H](C)C(=O)OC(C)C)Oc2ccccc2)[C@@H](O)[C@@]1(C)F (stereo partly specified),CC50 at 192 h,[1],> 100 µM
same,Drug metabolism,[2],271 pmol
same,Drug metabolism,[3],11.2 µM
same,EC50,Hepatitis C virus,0.014 µM
same,CC50 at 192 h,[4],92 µM
same,Drug metabolism,[5],Metabolite_Detected
same,Time,[6],2 to 16 h
same,CC50 at 192 h,[7],10 µM
same,CC50 at 72 h,[8],> 100 µM
same,selectivity ratio,[9],> 7000
same,CC50 at 192 h,[10],> 100 µM
same,Drug metabolism,[11],Metabolite_Notdetected
same,t1/2,[12],11.2 h
same,CC50 at 192 h,[13],> 100 µM
same,Drug metabolism,[14],89 pmol
same,CC50 at 192 h,[15],> 100 µM
